Consider two compounds from ChEMBL document CHEMBL3808332, “Identification of novel aminopiperidine derivatives for antibacterial activity against Gram-positive bacteria” (Bioorg Med Chem Lett, 2016).

Converted amounts (≈) assume the structure as drawn.

Data set [1] addresses T1, Peptide deformylase (Staphylococcus aureus) (UniProt P68826).
T1 sequence (whole entry): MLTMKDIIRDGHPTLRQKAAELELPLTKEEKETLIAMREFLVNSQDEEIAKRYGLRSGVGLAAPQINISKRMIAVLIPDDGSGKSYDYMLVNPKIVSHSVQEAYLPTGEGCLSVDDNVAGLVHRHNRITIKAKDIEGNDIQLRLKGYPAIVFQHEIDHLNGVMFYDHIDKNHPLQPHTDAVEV
The data set can be described thus: Inhibition of Staphylococcus aureus PDF using formyl-methionine-alanine-serine as substrate assessed as increase in NADH levels at 100 nM by microtiter ELISA. (In general: In an ELISA, binding on a coated surface is turned into a signal by an enzyme label.)

Data set [2] can be described thus: Volume of distribution at steady state in iv/po dosed mouse plasma by LC-MS/MS analysis. The class given is ADME, organism-based. The following applies: read-out: Vdss. Put shortly:
(§1)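 Mice, n = 3–5 per group, given the compound intravenously and orally. Plasma pharmacokinetic parameters were derived: total plasma clearance, steady-state volume of distribution, apparent terminal elimination half-life, Tmax after oral dosing, and absolute oral bioavailability (%F).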

Data set [3] deals with T1, Peptide deformylase (Staphylococcus aureus). Kind of data set: Inhibition of Staphylococcus aureus PDF using formyl-methionine-alanine-serine as substrate assessed as increase in NADH levels at 10 nM by microtiter ELISA.
Data set [4] concerns Streptococcus pneumoniae. Kind of data set: Antibacterial activity against Penicillin-resistant Streptococcus pneumoniae after 24 hrs by microdilution method. The class given is functional.
For data set [5], the system named is Staphylococcus aureus. Kind of data set: Antibacterial activity against methicillin-resistant Staphylococcus aureus after 24 hrs by microdilution method. The class given is functional. Background: Dilution methods test growth across graded concentrations, often in twofold steps.
In data set [6] the target is T1, Peptide deformylase (Staphylococcus aureus). Kind of data set: Inhibition of Staphylococcus aureus PDF using formyl-methionine-alanine-serine as substrate assessed as increase in NADH levels at 3 nM by microtiter ELISA.
Data set [7] concerns Staphylococcus aureus. The data set can be described thus: Antibacterial activity against methicillin-resistant Staphylococcus aureus infected in po dosed mouse model assessed as inhibition of systemic infection administered bid for 3 days. The class given is functional. The following applies: 72 h. The procedure, abridged: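 Normal mice (n = 6/group) given a systemic ip challenge with a standard MRSA strain at 2 × 10⁸ CFU per mouse. Oral treatment twice daily for 3 days. Survival was scored at day 7, and ED50 with 95% CI was derived by probit analysis.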

The test system of data set [8] is Enterococcus faecium. The data set can be described thus: Antibacterial activity against vancomycin-resistant Enterococcus faecium infected in po dosed immunosuppressed mouse model assessed as inhibition of systemic infection administered bid for 3 days. The class given is functional. The note with it: 72 h. Put shortly:
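Immunosuppressed mice (n = 6/group) received a systemic ip infection with a standard vancomycin-resistant E. faecium strain at 1 × 10⁹ CFU per mouse. Dosing was oral, BID, for 3 days. ED50 and 95% CI came from probit analysis of day-7 survival.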

Data set [9] deals with T1, Peptide deformylase (Staphylococcus aureus). Kind of data set: Inhibition of Staphylococcus aureus PDF using formyl-methionine-alanine-serine as substrate assessed as increase in NADH levels at 30 nM by microtiter ELISA.
The nature of data set [10]: Tmax in iv/po dosed mouse plasma by LC-MS/MS analysis. The class given is ADME, organism-based. Put shortly: as §1
A short description of data set [11]: Plasma clearance in iv/po dosed mouse by LC-MS/MS analysis. The class given is ADME, organism-based. The procedure, abridged: as §1
Data set [12] in a line: Apparent terminal half life in iv/po dosed mouse plasma by LC-MS/MS analysis. The class given is ADME, organism-based. The note with it: read-out: betat1/2(app) (converted). The procedure, abridged:
as §1

Data set [13] relates to Streptococcus pneumoniae. Kind of data set: Antibacterial activity against Penicillin-resistant Streptococcus pneumoniae yonsei 15 infected in po dosed immunosuppressed mouse model assessed as inhibition of pulmonary infection administered bid for 3 days. The class given is functional. The following applies: yonsei 15, po, 72 h. The procedure, abridged: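 Lung infection in immunosuppressed mice (n = 6/group) by intranasal inoculation with penicillin-resistant S. pneumoniae Yonsei15 at 1 × 10⁶ CFU per mouse. Treatment was oral, twice daily for 3 days. Day-7 survival was analysed by probit to give ED50 and 95% CI.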

In data set [14] the test system is Enterococcus faecium. Kind of data set: Antibacterial activity against vancomycin-resistant Enterococcus faecium after 24 hrs by microdilution method. The class given is functional.
For another data set, the target named is T2, Peptide deformylase (Staphylococcus aureus, UniProt P68826).
T2 sequence (P68826 whole entry): T1 sequence (whole entry)
Kind of data set: Inhibition of Staphylococcus aureus PDF using formyl-methionine-alanine-serine as substrate assessed as increase in NADH levels by microtiter ELISA.

Another data set relates to Enterococcus faecalis. Kind of data set: Antibacterial activity against vancomycin-resistant Enterococcus faecalis after 24 hrs by microdilution method. The class given is functional.
Data set [15] can be described thus: Apparent oral bioavailability in mouse plasma by LC-MS/MS analysis. The class given is ADME, organism-based. Put shortly: as §1
The next data set has as its system Escherichia coli. The data set can be described thus: Antibacterial activity against Escherichia coli after 24 hrs by microdilution method. The class given is functional.
Another data set relates to Pseudomonas aeruginosa. Kind of data set: Antibacterial activity against Pseudomonas aeruginosa after 24 hrs by microdilution method. The class given is functional.

With `CC(C)(C)[C@H](NC(=O)[C@H](CC1CCCC1)CN(O)C=O)C(=O)N1CCC(NCc2cc(F)c(F)cc2F)CC1`, the inhibition in data set [1] is 78%; in data set [3] it was 20%; in data set [6], -3%; in data set [9], 51%. The Vd in data set [2] stood at 1.71 L/kg. The MIC worked out at 0.4 mg/L (≈ 0.721 µM) with Streptococcus pneumoniae [4], 1.6 mg/L (≈ 2.88 µM) in the data set on Staphylococcus aureus [5], 0.8 mg/L (≈ 1.44 µM) in the data set on Enterococcus faecium [14] and 0.8 mg/L (≈ 1.44 µM) in the data set on Enterococcus faecalis. Besides, the ED50 is 16.6 mg/kg with Staphylococcus aureus [7], 13.3 mg/kg with Enterococcus faecium [8] and 3 mg/kg with Streptococcus pneumoniae [13]. For the same compound, in [10], the time of peak concentration (Tmax) was 30 min. The compound also showed a clearance in data set [11] of 1.14 L/h/kg. Moreover, the half-life in data set [12] is 63 min. For the same compound, the IC50 at Peptide deformylase came out at 0.03 µM. Besides, the bioavailability in [15] worked out at 95.8%.
Turning to `CC(=O)NC[C@H]1CN(c2ccc(N3CCOCC3)c(F)c2)C(=O)O1` [LINEZOLID], the MIC was above 50 mg/L in the data set with Escherichia coli; 0.8 mg/L (≈ 2.37 µM) in the data set on Streptococcus pneumoniae [4]; 1.6 mg/L (≈ 4.74 µM) against Staphylococcus aureus [5]; 1.6 mg/L (≈ 4.74 µM) with Enterococcus faecium [14]; above 50 mg/L in the data set with Pseudomonas aeruginosa; 0.8 mg/L (≈ 2.37 µM) in the data set with Enterococcus faecalis. Further, the ED50 in the data set on Staphylococcus aureus [7] is 5 mg/kg; in the data set on Enterococcus faecium [8] it was 11.4 mg/kg; in the data set with Streptococcus pneumoniae [13], 1.5 mg/kg.

The term inhibition denotes the drop in the measured response relative to a control, in per cent. For orientation: MIC means the lowest concentration found to suppress growth. A higher MIC goes with weaker potency. As a reminder, the ED50 is the dose that gives a 50% effect, or the effect in half of the subjects. Usually Tmax stands for the time from dosing to the highest level. One may read the IC50 as the concentration that gives 50% inhibition. As a reminder, the bioavailability is dose-corrected exposure relative to a reference, in per cent.
